Consider 13 compounds from ChEMBL document CHEMBL3272123, “11,12-secoprostaglandins. 4. 7-(N-alkylmethanesulfonamido) heptanoic acids” (1977).

Activity calls are given as the source filed them. No cut-off for these calls is given here.

Assay [1] is filed under the species Mus musculus. Description: Stimulation of prostanoid receptor-mediated cAMP-[14C] production in Charles River CD-1 mouse ovary at 0.1 ug/ml preincubated with adenine-8-[14C] for 1 hr followed by compound addition measured after 30 mins in presence of theophylline relative to control. The class given is tissue-based. Particulars: Female gonad. An outline of the steps:
(§1)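 Ovaries from virgin female mice over 70 days old, denuded of fat; three ovaries (15-25 mg) per flask in aerated Krebs-Ringer phosphate pH 7.2 with 1 μCi adenine-8-¹⁴C, 1 h at 37 °C with shaking. Theophylline and compound (in Me₂SO) added, then 30 min at 37 °C. Stopped with TCA, tissue homogenized, ¹⁴C-cAMP isolated. Fold increase = treated/untreated cAMP; 2-3-fold taken as significant.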

For assay [2], the species on record is Mus musculus. Put plainly: Stimulation of prostanoid receptor-mediated cAMP-[14C] production in Charles River CD-1 mouse ovary at 1 ug/ml preincubated with adenine-8-[14C] for 1 hr followed by compound addition measured after 30 mins in presence of theophylline relative to control. The class given is tissue-based. Particulars: Female gonad. In a few lines:
as §1

For assay [3], the species on record is Mus musculus. Description: Stimulation of prostanoid receptor-mediated cAMP-[14C] production in Charles River CD-1 mouse ovary at 10 ug/ml preincubated with adenine-8-[14C] for 1 hr followed by compound addition measured after 30 mins in presence of theophylline relative to control. The class given is tissue-based. Particulars: Female gonad. In a few lines: as §1

Assay [4] is filed under the species Mus musculus. Put plainly: Stimulation of prostanoid receptor-mediated cAMP-[14C] production in Charles River CD-1 mouse ovary at 25 ug/ml preincubated with adenine-8-[14C] for 1 hr followed by compound addition measured after 30 mins in presence of theophylline relative to control. The class given is tissue-based. Conditions: Female gonad. In a few lines:
as §1

For assay [5], the species on record is Mus musculus. Put plainly: Stimulation of prostanoid receptor-mediated cAMP-[14C] production in Charles River CD-1 mouse ovary at 100 ug/ml preincubated with adenine-8-[14C] for 1 hr followed by compound addition measured after 30 mins in presence of theophylline relative to control. The class given is tissue-based. Conditions: Female gonad. An outline of the steps: as §1

Assay [6] relates to Cavia porcellus. Put plainly: Antithrombotic activity in po dosed guinea pig assessed as inhibition of collagen-induced platelet aggregation. The class given is functional.
The species named for a further assay is Bos taurus. Description: Inhibition of cAMP phosphodiesterase in beef heart using cAMP as substrate at 100 ug/ml. An outline of the steps: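 Beef heart cAMP phosphodiesterase tested against 0.4 mM cAMP substrate.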
Assay [7] is filed under the species Mus musculus. Put plainly: Stimulation of prostanoid receptor-mediated cAMP-[14C] production in Charles River CD-1 mouse ovary at 0.01 ug/ml preincubated with adenine-8-[14C] for 1 hr followed by compound addition measured after 30 mins in presence of theophylline relative to control. The class given is tissue-based. Particulars: Female gonad. An outline of the steps:
as §1

Assay [8] is filed under the species Mus musculus. Put plainly: Stimulation of prostanoid receptor-mediated cAMP-[14C] production in Charles River CD-1 mouse ovary at 0.05 ug/ml preincubated with adenine-8-[14C] for 1 hr followed by compound addition measured after 30 mins in presence of theophylline relative to control. The class given is tissue-based. Particulars: Female gonad. An outline of the steps:
as §1

In assay [9] the test system is Cavia porcellus. Description: Antithrombotic activity in ip dosed guinea pig assessed as inhibition of collagen-induced platelet aggregation. The class given is functional.

The ED50 is the dose at which the effect has come halfway, by size or by number of responders. `CCCCC[C@H](O)CCCN(CCCCCCC(=O)O)S(C)(=O)=O`: the fold change (FC) came to 1 in the assay filed under Mus musculus [1]; 8 in the assay filed under Mus musculus [2]; 54 in the assay filed under Mus musculus [3]; 55 in the assay listed under Mus musculus [4]; 68 in the assay filed under Mus musculus [5]. Also, the ED50 in the assay on Cavia porcellus [6] turned out to be 5 mg/kg.

Take `CCCCC[C@@H](O)CCCN(CCCCCCC(=O)O)S(C)(=O)=O`: the fold change (FC) in the assay listed under Mus musculus [3] was 23; in the assay listed under Mus musculus [4], 25; in the assay listed under Mus musculus [5], 45. In the assay on Cavia porcellus [6], the ED50 turned out to be 8.2 mg/kg.

Regarding `CCCCCCCCCN(CCCCCCC(=O)O)S(C)(=O)=O`, the values for the fold change (FC) in the assay filed under Mus musculus [3], in the assay listed under Mus musculus [4] and in the assay listed under Mus musculus [5] were 13, 14 and 15, respectively.

Take `CCCCC[C@H](O)CCC1CCC(=O)[C@@H]1CCCCCCC(=O)O` (some centres undefined): the fold change (FC) was found to be 10 in the assay filed under Mus musculus [2], 25 in the assay listed under Mus musculus [3], 26 in the assay filed under Mus musculus [4] and 19 in the assay listed under Mus musculus [5].

Consider `CS(=O)(=O)N(CCCCCCC(=O)O)CCCC1(O)CCCCC1`, for which the fold change (FC) in the assay filed under Mus musculus [3] stood at 3; in the assay listed under Mus musculus [4], 5; in the assay filed under Mus musculus [5], 10.

As to `CCCCCC(O)CCCN(CCCCCCC(=O)O)S(C)(=O)=O` (racemic), the fold change (FC) was determined as 40 in the assay filed under Mus musculus [3], 56 in the assay listed under Mus musculus [4] and 61 in the assay filed under Mus musculus [5]. Besides, the ED50 in the assay with Cavia porcellus [6] is 6 mg/kg. In the assay filed under Bos taurus, the inhibition entry is “inactive”.

In the case of `CCCCCC(O)/C=C/CN(C/C=C\CCCC(=O)O)S(C)(=O)=O` (racemic), the fold change (FC) in the assay filed under Mus musculus [3] amounted to 11; in the assay filed under Mus musculus [4], 19; in the assay listed under Mus musculus [5] it was 27.

With `CCCCCC(O)C#CCN(CCCCCCC(=O)O)S(C)(=O)=O` (racemic), the figures for the fold change (FC) in the assay filed under Mus musculus [3], in the assay filed under Mus musculus [4] and in the assay filed under Mus musculus [5] were 21, 21 and 36, respectively.

For the compound `CCCCCC(O)CCCC(CCCCCCC(=O)O)C(C)=O` (racemic), the fold change (FC) came out at 1 in the assay filed under Mus musculus [1]; 2 in the assay filed under Mus musculus [2]; 11 in the assay listed under Mus musculus [3]; 14 in the assay filed under Mus musculus [4]; 23 in the assay filed under Mus musculus [5].

Turning to `CCCCCC(O)CCCN(C/C=C\CCCC(=O)O)S(C)(=O)=O` (racemic), the fold change (FC) in the assay filed under Mus musculus [3] was 16; in the assay listed under Mus musculus [4], 18; in the assay listed under Mus musculus [5], 37.

Turning to `CCCCCC(O)CCCN(CC#CCCCC(=O)O)S(C)(=O)=O` (racemic), the fold change (FC) in the assay filed under Mus musculus [3] turned out to be 21; in the assay filed under Mus musculus [4], 30; in the assay listed under Mus musculus [5], 39.

Consider `CCCCCC(O)CCCN(CCCCOCC(=O)O)S(C)(=O)=O` (racemic), for which the fold change (FC) in the assay filed under Mus musculus [3] was 24; in the assay listed under Mus musculus [4], 27; in the assay filed under Mus musculus [5], 38.

For `CCCCC[C@H](O)/C=C/[C@H]1[C@H](O)CC(=O)[C@@H]1CCCCCCC(=O)O` [ALPROSTADIL], the fold change (FC) stood at 8 in the assay listed under Mus musculus [7]; 25 in the assay listed under Mus musculus [8]; 29 in the assay listed under Mus musculus [1]; 54 in the assay listed under Mus musculus [2]; 60 in the assay filed under Mus musculus [3]; 62 in the assay listed under Mus musculus [4]. In addition, the fold change (FC) in the assay filed under Mus musculus [5] turned out to be 62. In addition, the result in the assay on Cavia porcellus [6] was inactive. Further, the ED50 in the assay on Cavia porcellus [9] turned out to be 0.02 mg/kg.
